14 compounds from ChEMBL document CHEMBL2346613, “Synthesis of indazole based diarylurea derivatives and their antiproliferative activity against tumor cell lines” (Bioorg Med Chem Lett, 2013) can be followed below.

One series deals with A549. The series is described as follows: Cytotoxicity against human A549 cells after 72 hrs by MTT assay. The series is classed as functional, cell-based. The settings on record: A549, 72 h. In outline:
(§1)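 Cells were kept in RPMI-1640 or DMEM with 10% heat-inactivated FBS, penicillin–streptomycin, 2 mM glutamine and 10 mM HEPES at 37 °C, 5% CO2. They were trypsinized, seeded at 3 × 10³ per well and allowed 24 h before exposure to a range of concentrations for 72 h. MTT (5 mg/mL stock) was added for 4 h, absorbance read at 570 nm, and IC50 calculated.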

The subject of another series is LoVo. Put plainly: Cytotoxicity against human LoVo cells after 72 hrs by MTT assay. The series is classed as functional, cell-based. Summed up: as §1
The test system of the next series is HT-29. Put plainly: Cytotoxicity against human HT-29 cells after 72 hrs by MTT assay. To be noted: HT-29, 72 h. Type of series: functional, cell-based. Summed up:
as §1

The next series deals with SGC-7901. The series is described as follows: Cytotoxicity against human SGC7901 cells after 72 hrs by MTT assay. The series is classed as functional, cell-based. To be noted: SGC-7901, 72 h. In outline:
as §1

The next series has as its system Bel-7402. The series is described as follows: Cytotoxicity against human Bel7402 cells after 72 hrs by MTT assay. The series is classed as functional, cell-based. To be noted: Bel-7402, 72 h. Summed up:
as §1

The next series deals with NCI-H460. The series is described as follows: Cytotoxicity against human NCI-H460 cells after 72 hrs by MTT assay. The series is classed as functional, cell-based. The settings on record: NCI-H460, 72 h. In outline:
as §1

A further series concerns HepG2. The series is described as follows: Cytotoxicity against human HepG2 cells after 72 hrs by MTT assay. To be noted: HepG2, 72 h. Type of series: functional, cell-based. In outline:
as §1

The next series relates to MDA-MB-231. The series is described as follows: Cytotoxicity against human MDA-MB-231 cells after 72 hrs by MTT assay. The series is classed as functional, cell-based. The settings on record: MDA-MB-231, 72 h. In outline: as §1
In another series the test system is OS-RC-2. The series is described as follows: Cytotoxicity against human OS-RC2 cells after 72 hrs by MTT assay. The series is classed as functional, cell-based. To be noted: OS-RC-2, 72 h. In outline:
as §1

The test system of series [1] is Mus musculus. The series is described as follows: Acute toxicity against mouse at 2000 mg/kg, po administered as single dose. The series is classed as organism-based. Also noted: dose 2000 mg/kg, route oral. The settings on record: in vivo. In outline:
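Mice received one oral dose, and the read-out was any sign of toxicity. The highest dose given without signs was recorded as the tolerated single oral dose.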

For series [2], the system named is Mus musculus. The series is described as follows: Toxicity against mouse at 1460 mg/kg, po administered as single dose. The series is classed as organism-based. Also noted: dose 1460 mg/kg, route oral. The settings on record: in vivo. In outline: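 Acute toxicity was tested in mice by a single oral dose, with doses up to 2000 mg/kg. Animals were watched for any sign of toxicity.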

As for `O=C(Nc1ccc(-n2ncc3ccncc32)cc1)Nc1ccc(Cl)c(C(F)(F)F)c1`, the IC50 in the series with A549 is 10.6 µM; with LoVo, 7.1 µM; in the series on HT-29, 29.5 µM; with SGC-7901 it was over 32 µM; in the series on Bel-7402, 4 µM; with NCI-H460 it was 4.8 µM. Besides, the figures for the IC50 with HepG2, with MDA-MB-231 and in the series on OS-RC-2 were 16 µM, over 32 µM and over 32 µM, respectively.

For `O=C(Nc1ccc(-n2ncc3c(C(F)(F)F)cccc32)cc1)Nc1ccc(C(F)(F)F)cc1`, the concentration for half-maximal inhibition (IC50) in the series with A549 is 0.8 µM; with LoVo, 2.2 µM; with HT-29 it was 3.3 µM; in the series with SGC-7901, 4 µM; with Bel-7402 it was 1 µM; in the series on NCI-H460, 0.8 µM. For the same compound, the IC50 in the series with HepG2 was 1 µM; in the series with MDA-MB-231 it was 2 µM; in the series with OS-RC-2 it was 4 µM. The Activity entry in the series with Mus musculus [1] is reported as “Non-toxic”.

For the compound `COc1cccc2c1cnn2-c1ccc(NC(=O)Nc2ccc(Cl)c(C(F)(F)F)c2)cc1`, the IC50 was 3.7 µM in the series with A549; over 32 µM with LoVo; over 32 µM in the series on HT-29; 29.8 µM in the series with SGC-7901; 2.9 µM in the series with Bel-7402; 2.2 µM with NCI-H460. The IC50 with HepG2 came to 4 µM; in the series with MDA-MB-231, 1.2 µM; in the series with OS-RC-2, 28.8 µM.

Regarding `CNc1cccc2c1cnn2-c1ccc(NC(=O)Nc2ccc(Cl)c(C(F)(F)F)c2)cc1`, the IC50 with A549 turned out to be 4.9 µM; in the series on LoVo, 6.3 µM; in the series with HT-29, 5.9 µM; in the series with SGC-7901, 6.9 µM; in the series with Bel-7402, 5 µM; in the series on NCI-H460, 2.6 µM. Further, the IC50 is 3 µM in the series on HepG2, 3.6 µM in the series on MDA-MB-231 and 10.6 µM with OS-RC-2.

Take `O=C(Nc1ccc(-n2ncc3c(Cl)cccc32)cc1)Nc1ccc(Cl)c(C(F)(F)F)c1`: the IC50 in the series with A549 was determined as 3.1 µM; with LoVo, 3.6 µM; with HT-29, 4.6 µM; in the series on SGC-7901 it was 4.6 µM; with Bel-7402, 2 µM; with NCI-H460, 1.3 µM. Further, the IC50 with HepG2 turned out to be 1.9 µM; with MDA-MB-231 it was 1.6 µM; in the series on OS-RC-2 it was 3.1 µM. The Activity entry with Mus musculus [1] is recorded as “Non-toxic”.

Regarding `O=C(Nc1ccc(-n2ncc3c(C(F)(F)F)cccc32)cc1)Nc1ccc(Cl)c(C(F)(F)F)c1`, the IC50 is 3 µM in the series on A549; 3 µM with LoVo; 2.9 µM in the series on HT-29; over 32 µM in the series on SGC-7901; 16 µM in the series on Bel-7402; 1.6 µM in the series on NCI-H460. In addition, the figures for the IC50 in the series on HepG2, in the series on MDA-MB-231 and in the series with OS-RC-2 were 8 µM, 2 µM and over 32 µM, respectively. In addition, the Activity result with Mus musculus [1] is on record as “Non-toxic”.

Take `O=C(Nc1ccc(-n2ncc3cnccc32)cc1)Nc1ccc(Cl)c(C(F)(F)F)c1`: the IC50 is 3.4 µM in the series with A549; 8 µM with LoVo; 10.5 µM in the series with HT-29; 22.6 µM with SGC-7901; 2.7 µM in the series on Bel-7402; 1.4 µM in the series with NCI-H460. For the same compound, the figures for the IC50 in the series with HepG2, in the series on MDA-MB-231 and in the series on OS-RC-2 were 4 µM, 16 µM and over 32 µM, respectively.

With `O=C(Nc1ccc(-n2ncc3c(Br)cccc32)cc1)Nc1ccc(Cl)c(C(F)(F)F)c1`, the IC50 in the series on A549 is 2.3 µM; in the series with LoVo it was 1.7 µM; in the series on HT-29, 4 µM; in the series with SGC-7901 it was 16.6 µM; in the series on Bel-7402 it was 1.3 µM; in the series with NCI-H460, 1.3 µM. In addition, the IC50 with HepG2 amounted to 2.5 µM; in the series with MDA-MB-231, 7.7 µM; in the series on OS-RC-2 it was 9.9 µM.

With `O=C(Nc1ccc(-n2ncc3ccccc32)cc1)Nc1ccc(Cl)c(C(F)(F)F)c1`, the IC50 was 9.9 µM in the series with A549; 8.7 µM in the series with LoVo; 18.2 µM in the series with HT-29; over 32 µM with SGC-7901; 10.6 µM in the series with Bel-7402; 5.5 µM with NCI-H460. In addition, the IC50 in the series with HepG2 came out at 8 µM; in the series with MDA-MB-231, 5 µM; with OS-RC-2 it was 32 µM.

As for `O=C(Nc1ccc(-n2ncc3c(F)cccc32)cc1)Nc1ccc(Cl)c(C(F)(F)F)c1`, the IC50 came to 3.8 µM in the series on A549; 9.8 µM in the series on LoVo; 8.2 µM in the series with HT-29; 32 µM in the series with SGC-7901; 16 µM in the series on Bel-7402; 3.4 µM in the series on NCI-H460. The IC50 with HepG2 was 29.5 µM; in the series on MDA-MB-231, 3.1 µM; in the series with OS-RC-2, 32 µM.

As for `O=C(Nc1ccc(-n2ncc3cccnc32)cc1)Nc1ccc(Cl)c(C(F)(F)F)c1`, the IC50 with A549 was over 32 µM; in the series on LoVo, 32 µM; with HT-29, over 32 µM; with SGC-7901, over 32 µM; in the series with Bel-7402, 20.9 µM; with NCI-H460, 16.6 µM. Moreover, the IC50 in the series on HepG2, in the series on MDA-MB-231 and with OS-RC-2 was over 32 µM in each case.

On to `CNC(=O)c1cc(Oc2ccc(NC(=O)Nc3ccc(Cl)c(C(F)(F)F)c3)cc2)ccn1` [SORAFENIB], for which the IC50 in the series on A549 stood at 4 µM; in the series on LoVo, 3.3 µM; in the series on HT-29, 4 µM; in the series with SGC-7901 it was 6.9 µM; in the series with Bel-7402 it was 5.8 µM; with NCI-H460, 3.9 µM. For the same compound, the 50% inhibitory concentration (IC50) with HepG2 is 4 µM; in the series on MDA-MB-231, 2 µM; with OS-RC-2, 16 µM. Moreover, the Activity entry in the series on Mus musculus [2] was “Non-toxic”.

Regarding `O=C(Nc1ccc(-n2ncc3c(Cl)cccc32)cc1)Nc1ccc(C(F)(F)F)cc1`, the IC50 with A549 was found to be 6 µM; in the series on LoVo it was 5.1 µM; in the series with HT-29, 1 µM; with SGC-7901, 6 µM; in the series on Bel-7402 it was 8 µM; in the series with NCI-H460, 6.8 µM. Further, the figures for the IC50 in the series on HepG2, with MDA-MB-231 and with OS-RC-2 were 6.7 µM, 2.7 µM and 4.6 µM, respectively.

On to `Cc1cccc2c1cnn2-c1ccc(NC(=O)Nc2ccc(Cl)c(C(F)(F)F)c2)cc1`, for which the IC50 was determined as 5.5 µM in the series with A549; 3.9 µM in the series with LoVo; 32 µM in the series with HT-29; 14.2 µM in the series with SGC-7901; 6.7 µM with Bel-7402; 2.5 µM in the series on NCI-H460. Also, the IC50 turned out to be 4 µM in the series on HepG2, 2.3 µM in the series on MDA-MB-231 and 32 µM with OS-RC-2.
